This is an account of results in ChEMBL document CHEMBL1134907, “An improved synthesis of the C-linked glucuronide of N-(4-hydroxyphenyl)retinamide” (Bioorg Med Chem Lett, 2002).

SMILES strings stand for the structures.

Experiment [1] has as its system Rattus norvegicus. Put plainly: Final DMBA-induced mammary tumor volume in rat after retinoid treatment at 2 mmol/kg diet. Format: functional. In outline: (§1)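 Rats bearing mammary tumors induced by dimethylbenz[a]anthracene (DMBA) 50 days earlier were fed the treatment retinoid in the diet for 10 days. Each group had three tumor-bearing rats, which were killed after the 10 days. Every tumor on each rat was measured to estimate the mean tumor volume for the group.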

In experiment [2] the test system is Rattus norvegicus. Put plainly: Initial DMBA-induced mammary tumor volume in rat after retinoid treatment at 2 mmol/kg diet. Format: functional. Put shortly:
as §1

Experiment [3] is filed under the species Rattus norvegicus. The experiment is described as follows: Percentage change in DMBA-induced mammary tumor in rats; no new tumors, partial regression in 10/10 tumors. Format: functional. In outline:
as §1

The target of experiment [4] is RARα (Homo sapiens, UniProt P10276). The experiment is described as follows: Binding affinity for retinoic acid receptor RAR alpha.
Experiment [5] concerns the target RARβ (Homo sapiens, UniProt P10826). The experiment is described as follows: Binding affinity for retinoic acid receptor RAR beta.
For experiment [6], the system named is Rattus norvegicus. The experiment is described as follows: Percentage of rats with tumor after retinoid dose of 2 mmol/kg diet. Format: functional.
Experiment [7] addresses RARγ (Homo sapiens, UniProt P13631). The experiment is described as follows: Binding affinity for retinoic acid receptor RAR gamma.
In experiment [8] the test system is Rattus norvegicus. The experiment is described as follows: Mean number of tumors/rat after retinoid dose of 2 mmol/kg diet. Format: functional.
The subject of experiment [9] is Rattus norvegicus. The experiment is described as follows: Latency in DMBA-induced mammary tumor in rat after retinoid dose of 2 mmol/kg diet. Format: functional.
For experiment [10], the species on record is Rattus norvegicus. The experiment is described as follows: Percentage change in DMBA-induced mammary tumor in rats;no new tumors, partial regression in 6/8 tumors. Format: functional. In outline:
as §1

The species named for experiment [11] is Rattus norvegicus. Put plainly: Percentage change in DMBA-induced mammary tumor in rats;Two new tumors, partial regression in 10/14 tumors. Format: functional. In outline: as §1

Sequence of RARβ (P10826 whole entry, looked up): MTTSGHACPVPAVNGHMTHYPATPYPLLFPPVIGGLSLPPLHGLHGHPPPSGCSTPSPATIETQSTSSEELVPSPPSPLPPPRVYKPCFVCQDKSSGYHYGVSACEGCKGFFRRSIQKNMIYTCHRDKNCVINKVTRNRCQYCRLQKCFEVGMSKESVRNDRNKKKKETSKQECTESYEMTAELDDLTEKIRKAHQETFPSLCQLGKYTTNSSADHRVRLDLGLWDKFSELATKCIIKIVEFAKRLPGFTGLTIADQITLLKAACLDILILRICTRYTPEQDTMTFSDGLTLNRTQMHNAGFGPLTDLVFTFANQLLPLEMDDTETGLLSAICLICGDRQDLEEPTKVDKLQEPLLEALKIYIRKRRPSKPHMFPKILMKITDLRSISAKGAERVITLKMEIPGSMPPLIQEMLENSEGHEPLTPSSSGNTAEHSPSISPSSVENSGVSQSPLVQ
Sequence of RARα (P10276 whole entry, looked up): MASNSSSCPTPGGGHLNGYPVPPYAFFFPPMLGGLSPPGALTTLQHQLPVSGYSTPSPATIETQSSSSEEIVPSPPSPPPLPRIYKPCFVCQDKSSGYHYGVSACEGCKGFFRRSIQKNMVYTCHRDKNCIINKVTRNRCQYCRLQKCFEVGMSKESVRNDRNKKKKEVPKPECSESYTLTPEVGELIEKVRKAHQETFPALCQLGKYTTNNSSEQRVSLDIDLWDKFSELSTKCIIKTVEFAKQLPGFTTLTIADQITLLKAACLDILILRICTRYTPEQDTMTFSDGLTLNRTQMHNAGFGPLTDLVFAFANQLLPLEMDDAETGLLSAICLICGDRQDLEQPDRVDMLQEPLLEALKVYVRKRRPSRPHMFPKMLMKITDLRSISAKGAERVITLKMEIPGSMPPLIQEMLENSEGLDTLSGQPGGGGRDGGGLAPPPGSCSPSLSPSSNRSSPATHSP
Sequence of RARγ (P13631 whole entry, looked up): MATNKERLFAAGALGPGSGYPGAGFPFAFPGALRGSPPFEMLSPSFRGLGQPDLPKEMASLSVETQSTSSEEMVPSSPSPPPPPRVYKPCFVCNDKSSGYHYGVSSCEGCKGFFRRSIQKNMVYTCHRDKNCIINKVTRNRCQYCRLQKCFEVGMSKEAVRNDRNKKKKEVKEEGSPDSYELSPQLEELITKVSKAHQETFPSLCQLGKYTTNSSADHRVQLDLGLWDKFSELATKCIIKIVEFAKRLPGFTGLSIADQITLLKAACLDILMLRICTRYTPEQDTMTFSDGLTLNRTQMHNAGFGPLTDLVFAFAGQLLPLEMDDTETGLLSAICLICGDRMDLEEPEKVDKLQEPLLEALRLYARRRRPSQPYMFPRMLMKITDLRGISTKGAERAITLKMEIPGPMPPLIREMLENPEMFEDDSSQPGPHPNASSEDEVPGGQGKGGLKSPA

As to `CC1=C(/C=C/C(C)=C/C=C/C(C)=C/C(=O)O)C(C)(C)CCC1` [TRETINOIN], the Tumor volume came to 0.56 cm*3 in [1] and 0.94 cm*3 in experiment [2]. Also, the Change in experiment [3] is -40%.

The Ki is a dissociation constant, usually derived from enzyme kinetics or from competition with a known ligand. On to `CC1=C(/C=C/C(C)=C/C=C/C(C)=C/C(=O)Nc2ccc(O[C@@H]3O[C@@H](C(=O)O)[C@@H](O)[C@H](O)[C@@H]3O)cc2)C(C)(C)CCC1`, for which the Ki in [4] is above 2.2 µM; in experiment [5] it was above 2.8 µM; in [7], above 6 µM. Also, the Activity is 57% in experiment [6] and 0.71 in experiment [8]. Further, in experiment [9], the Mean tumor atency worked out at 48 days.

Consider `CC1=C(/C=C/C(C)=C/C=C/C(C)=C/C(=O)Nc2ccc(CC3OC(C(=O)O)C(O)C(O)C3O)cc2)C(C)(C)CCC1` (stereo not drawn), for which the Ki in experiment [4] is above 2.2 µM; in experiment [5], above 6 µM. In addition, in [10], the Change is on record as -21%. In addition, the Tumor volume in experiment [1] was 0.23 cm*3; in [2] it was 0.29 cm*3. The values for the Activity in experiment [6] and in experiment [8] were 27% and 0.36, respectively. The compound further displayed a Mean tumor atency in experiment [9] of 55 days.

With `CC1=C(/C=C/C(C)=C/C=C/C(C)=C/C(=O)Nc2ccc(O)cc2)C(C)(C)CCC1` [FENRETINIDE], the Ki was above 2.2 µM in [4], above 2.8 µM in experiment [5] and above 6 µM in experiment [7]. Further, the Change in experiment [11] is -25%. In addition, the Tumor volume in experiment [1] was determined as 0.12 cm*3; in [2], 0.16 cm*3.
